The test system of one series is LAT2. Conditions: cited from earlier work.
For the next series, the system named is 9L xenograft. Description: In vivo biodistribution in Fisher rats with 9L glioma tumors. As to conditions: for Tumor uptake: 9L tumor, n = 5; for Tumor uptake / Blood uptake / Bone uptake / Brain uptake / Heart uptake / Kidney uptake / Liver uptake / Lung uptake / Muscle uptake / Pancreas uptake / Skin uptake / Spleen uptake: mean ± SD; for Blood uptake / Bone uptake / Brain uptake / Heart uptake / Kidney uptake / Liver uptake / Lung uptake / Muscle uptake / Pancreas uptake / Skin uptake / Spleen uptake: six rats.

Series [1] has as its system 9L glioma cells. Description: In vitro cell uptake studies in 9L cells. The series is classed as cell-based. Conditions: time course up to 2 h. In a few lines:
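9L gliosarcoma cells were grown in DMEM with 10% FBS and 1% penicillin/streptomycin at 37 °C, 5% CO2. They were seeded at 2.0 × 10^5 cells/well 24 h ahead and rinsed with warm PBS containing Ca2+/Mg2+. Radiotracer in PBS (~500,000 cpm/mL/well) was applied for 5, 30, 60 or 120 min at 37 °C. Cells were washed in ice-cold Ca/Mg-free PBS, lysed in 1 M NaOH and gamma-counted. Uptake is %ID/100 μg Lowry protein, in triplicate.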

Another series relates to 9L tumor. Briefly: Small animal imaging with a microPET in 9L tumor bearing rats. It counts as in vivo, F344 rats. As to conditions: after intravenous injection, dynamic PET scan. In a few lines: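 Rats bearing 9L xenografts were anaesthetised with 1–2% isoflurane and given 30–37 MBq (0.8–1 mCi) of radiotracer via the lateral tail vein. Dynamic small-animal PET acquisition started at injection and ran 2 h (5 min frames, 0.5 mm3 voxels), with a heating pad for body temperature. Region-of-interest analysis gave tissue time-activity curves.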

Series [2] relates to 9L glioma cells. Description: Uptake mechanism. It counts as cell-based. As to conditions: 30 min incubation. In a few lines:
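The plating, washing, lysis and counting of 9L cells were as in the uptake assay. The radiotracer in PBS was co-incubated with MeAIB, L-Ala, L-Ser, BCH, D-Met or NEM at 0.5, 1 or 5 mM. For sodium dependence, PBS was replaced by Na+-free buffer (143 mM choline chloride, 2.68 mM KCl, 1.47 mM KH2PO4). Incubation was 30 min at 37 °C. Values are normalised to uninhibited uptake in PBS, n = 3.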

Where [3] appears, read: 30 min after single intravenous injection.
Where [4] appears, read: 60 min after single intravenous injection.

For `N[C@@H](Cc1ccc(OCC[18F])cc1)C(=O)O` [FET, O-(2-[^18F]fluoroethyl)-L-tyrosine], the Transport subtype selectivity result in the series with LAT2 is recorded as “selectively transported via LAT2”.

In the series on 9L xenograft (setting [3]), `N[C@@H](Cc1ccc(CC[18F])cc1)C(=O)O` [FEP, p-(2-[^18F]fluoroethyl)-L-phenylalanine] had a Tumor uptake of 0.82 ± 0.06 % ID/g, a Blood uptake of 0.73 ± 0.08 % ID/g, a Bone uptake of 0.41 ± 0.03 % ID/g and a Brain uptake of 0.53 ± 0.03 % ID/g. In the series on 9L xenograft (setting [3]), this compound displayed a Heart uptake of 0.70 ± 0.07 % ID/g, a Kidney uptake of 0.72 ± 0.05 % ID/g, a Liver uptake of 0.71 ± 0.07 % ID/g and a Lung uptake of 0.68 ± 0.08 % ID/g. In the series with 9L xenograft (setting [3]), the Muscle uptake was 0.58 ± 0.05 % ID/g, the Pancreas uptake is given as 2.66 ± 0.20 % ID/g, the Skin uptake amounted to 0.57 ± 0.07 % ID/g and the Spleen uptake came to 0.75 ± 0.06 % ID/g. Moreover, in the series with 9L xenograft (setting [4]), the Tumor uptake is 0.90 ± 0.20 % ID/g, the Blood uptake came to 0.65 ± 0.05 % ID/g, the Bone uptake was 0.41 ± 0.04 % ID/g and the Brain uptake stood at 0.52 ± 0.05 % ID/g. In the series on 9L xenograft (setting [4]), this compound registered a Heart uptake of 0.63 ± 0.05 % ID/g, a Kidney uptake of 0.63 ± 0.05 % ID/g, a Liver uptake of 0.63 ± 0.05 % ID/g and a Lung uptake of 0.61 ± 0.05 % ID/g. Further, in the series on 9L xenograft (setting [4]), the Muscle uptake was determined as 0.62 ± 0.05 % ID/g, the Pancreas uptake stood at 2.45 ± 0.27 % ID/g, the Skin uptake is listed as 0.60 ± 0.09 % ID/g and the Spleen uptake is listed as 0.69 ± 0.05 % ID/g. For the same compound, in the series on 9L xenograft (30 min after injection), the “Tumor to blood ratio” value was determined as 1.12, the Tumor/Brain ratio amounted to 1.55 and the Tumor/Muscle ratio turned out to be 1.41. Also, in the series on 9L xenograft (60 min after injection), the “Tumor to blood ratio” value stood at 1.38, the Tumor/Brain ratio came to 1.73 and the “Tumor/Muscle ratio (tumor to background)” value is 1.45. The “In vivo metabolic stability (from bone uptake)” value in the series with 9L xenograft (bone uptake not significant at 30 and 60 min) is listed as “metabolically stable”. Further, in the series with 9L glioma cells [1], the “Maximum uptake relative to FET” value is listed as “about 1.4 fold”. In the series with 9L tumor, the “Time for radioactivity in heart and muscle to reach a plateau” value was 20 min. In addition, the “Inhibition of uptake by BCH” value with 9L glioma cells [2] (5 mM BCH (system L inhibitor), normalized to uptake in PBS) is reported as “more than 98%”. Moreover, the “Inhibition of uptake by D-Met” value in the series with 9L glioma cells [2] (D-Met (LAT1 specific inhibitor)) was “very similar effect as BCH”. In the series with 9L glioma cells [2] (MeAIB (system A inhibitor) 0.5 to 5 mM), the “Inhibition of uptake by MeAIB” value was “no inhibition”. The “Sodium dependence of uptake” value in the series with 9L glioma cells [2] (Na+ replaced with choline vs PBS) is recorded as “sodium independent”.

The record behind these values is PMC3065024 (Nuclear medicine and biology, 2011).
